PPC-1+TRAIL kill = compounds killing PPC-1 cancer cells with TRAIL present, primary screen, TRAIL potentiator project, ATPLite luminescence, uHTS | actives 0.41% (n = 220,000) | PPC-1 cells + TRAIL, ATPLite viability luminescence | cell killing (% activity), % at 4 µM or 5 µM | AID 1443, 2008;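 active = cell killing above 50% in the first pass at 4 µM, then a duplicate retest at 5 µM averaging 50% or more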
TRAIL sens C8 = viability loss with TRAIL in NB7+C8 cells, primary screen, TRAIL sensitizer project, cell-based, ATPlite luminescence; inhibition (viability loss, TRAIL sensitization), % at 10 µM; actives 1% (n = 360,000); AID 624354, 2012;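 active = compounds causing at least 50% loss of cell viability in the single-dose screen, relative to plate controls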
STAT3 activator = IL-6 driven STAT3 reporter potentiators, primary screen, U3A cells, luciferase, luminescence, MLSCN library. actives 0.91% (n = 190,000). IL-6 STAT3-luciferase reporter; 100% = signal with IL-6 EC80 alone. activation (% of control), % at 5.6 µM;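 active = activation above the screen-wide mean of compound activation plus 3 SD, cut at about 130% in these data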
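System – human U3A cells carrying STAT3-luciferase construct · Probe or stimulus – Interleukin-6, 33 ng/mL · Schedule – compound 1 h, then IL-6 6 h at 37 °C · Signal – luminescence from STAT3-driven luciferase reporter · Evaluation – percent of IL-6-only median luminescence · Benchmarks – IL-6-only high control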
STAT1 blocker = STAT1 signaling inhibitors, primary screen, cell-based, HTS, luciferase reporter | actives 0.35% (n = 200,000) | NIH 3T3 STAT1-luciferase reporter, IFN-gamma, luminescence | AID 920, 2007 | inhibition, % at 5.5 µM;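 active = inhibition above a set limit, the mean inhibition across all tested compounds plus 3 SD, cut at about 34% in these data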
STAT3 inh-1 = IL-6 driven STAT3 reporter inhibitors, primary screen, U3A cells, luciferase, luminescence, MLSCN library. IL-6 STAT3-luciferase reporter; host cell line lacks STAT1. actives 0.89% (n = 190,000). inhibition, % at 5.5 µM;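 active = inhibition above the mean inhibition across all screened compounds plus 3 SD, cut at about 44% in these data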
STAT3 inh-2 = STAT3 reporter inhibitors, retest of hits, confirmation, U3A cells, luciferase, luminescence; shares compounds with STAT3 inh-1; IL-6 STAT3 luciferase reporter; cell line lacks STAT1; actives 45% (n = 1,200); inhibition, % at 5.7 µM;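 active = inhibition above the hit cutoff computed for the primary STAT3 screen, cut at about 44% in these data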
NFkB inh STAT3ct = NF-kB reporter inhibitors in human cells, confirmation, counter-screen for STAT3 inhibitor project, cell-based, HEK293T, luciferase, TNF-alpha stimulus. shares compounds with STAT3 inh-1. TNF-alpha induced. inhibition, % at 5.7 µM. actives 36% (n = 1,200);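 active = inhibition above the mean of solvent-only control wells plus 3 SD, cutoff set per campaign, cut at about 13% in these data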
STAT1 inh STAT3c = STAT1 reporter inhibitors, IFN-gamma induced, confirmation, counter-screen for STAT3 inhibitor project, cell-based, NIH 3T3, luciferase luminescence; shares compounds with STAT3 inh-1; NIH 3T3 STAT1-luciferase reporter; inhibition, % at 5.7 µM; actives 27% (n = 1,200); AID 1317, 2008;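 active = inhibition above the mean plus 3 SD of solvent-only control wells, limit set per screening run, cut at about 16% in these data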
A number is an active result; 0 = inactive; - = not tested or not shown. A selection: hits, their analogues and other compounds. The true share with any hit is near 1.8%.

SMILES | PPC-1+TRAIL kill | TRAIL sens C8 | STAT3 activator | STAT1 blocker | STAT3 inh-1 | STAT3 inh-2 | NFkB inh STAT3ct | STAT1 inh STAT3c
CCC(=O)Oc1ccc(-c2nc(-c3cccnc3)no2)cc1 | 0 | 0 | 0 | 0 | 45.9 | 0 | 0 | 0
Cc1cc(/C=C2/SC(=S)N(c3cccc(C(F)(F)F)c3)C2=O)c(C)n1-c1cccnc1 | - | 0 | 0 | 0 | 78 | 84 | 33 | 31
Cc1nc(NC(=O)c2cc3c(s2)CCCCC3)sc1C(=O)N(C)C | 0 | 0 | 0 | 0 | 0 | - | - | -
Cc1ccc(CNCCCSc2ncccn2)cc1 | - | 0 | - | - | - | - | - | -
O=C(/C=C/Nc1ccccc1F)c1cccs1 | 50 | 87 | 0 | 0 | 61 | 0 | 16 | 0
O=C(Nc1ccc(N2CCN(C(=O)c3ccc(Cl)cc3)CC2)cc1)c1cc2ccccc2o1 | 0 | 0 | 0 | 0 | 70.1 | 64.8 | 18.9 | 0
CC(=O)c1cccc(NC(=O)CSc2ccc(-c3cccnc3)nn2)c1 | - | 0 | - | - | - | - | - | -
Cc1ccc2nc(-c3ccc(NC(=O)CCS(=O)(=O)c4ccccc4)cc3)sc2c1 | 0 | 88 | 0 | 0 | 72 | 48 | 22 | 0
Cc1cccc(/C(N)=N/OC(=O)c2ccncc2)c1 | - | 0 | - | - | - | - | - | -
COc1cccc(C=Nc2ccc3c(c2)OCCO3)c1O | 0 | 0 | 0 | 0 | 49.0 | 0 | 0 | 0
CCCCCCCCn1c2c(c(=N)c3ccccc31)CCC2 | - | 0 | 0 | 0 | 85 | 88 | 30 | 31
CCCCCCCc1ccc(-c2ccc(O)cc2)nc1 | 0 | 0 | 0 | 0 | 54 | 62 | 0 | 0
COC(=O)c1ccc(NC(=O)Nc2ccccc2F)cc1 | 0 | 0 | 0 | 0 | 48 | 0 | 0 | 0
O=C(CCc1ccc(S(=O)(=O)N2CCOCC2)cc1)Nc1nc(COc2ccccc2)cs1 | 0 | 0 | 0 | 0 | 45.9 | 0 | 0 | 0
Cn1c(-c2ccccc2)cc(=O)cc1-c1ccccc1 | - | 0 | - | - | - | - | - | -
CCSc1nc2c(c(=O)n1CC)SC(C)C2 (stereo not given) | 0 | 0 | 0 | 0 | 0 | - | - | -
CCOc1ccc(-c2nnc(-c3cccs3)o2)cc1 | 0 | 0 | 0 | 0 | 78.6 | 0 | 0 | 0
O=C(COc1ccccc1CNC[C@H]1O[C@@H](n2ccc(=O)[nH]c2=O)[C@H](O)[C@@H]1O)N1CCCCC1 | - | 0 | - | - | - | - | - | -
COc1cccc(-n2c(C)nc3c(cnn3-c3ccc(Cl)cc3)c2=O)c1 | 0 | 0 | 0 | 0 | 55 | 0 | 0 | 16
COc1ccc(CNC(=O)c2cc3c(C)nc4ccccc4c3o2)c(OC)c1 | 0 | 0 | 0 | 0 | 79.1 | 59.8 | 14.6 | 19.8
CNc1ncnc2c1ncn2[C@H]1CN(Cc2ccc(-c3ccccc3)cc2)C[C@@H](CO)O1 | - | 0 | - | - | - | - | - | -
CC(=Nc1ccc(C)cc1)c1sc2ccccc2c1O | 0 | 62 | 0 | 0 | 56 | 0 | 0 | 0
N=c1c2c(n(Cc3ccc(Cl)cc3)c3c1CCC3)CCC2 | 0 | 0 | 0 | 0 | 53.9 | 43.5 | 0 | 23.7
CCOc1ccc(OCc2ccc(C(=O)OCc3ccccn3)o2)cc1 | 0 | 0 | 0 | 0 | 45.7 | 0 | 0 | 0
COCC(=O)N(C)C[C@H]1Oc2ncc(C#C[C@H](C)O)cc2C(=O)N([C@@H](C)CO)C[C@H]1C | - | 0 | - | - | - | - | - | -
SMILES | PPC-1+TRAIL kill | TRAIL sens C8 | STAT3 activator | STAT1 blocker | STAT3 inh-1 | STAT3 inh-2 | NFkB inh STAT3ct | STAT1 inh STAT3c
Nc1[nH]c(N=NC(=O)c2ccc(F)cc2)c2ccccc12 | 0 | 0 | 0 | 0 | 0 | - | - | -
CCCCCCn1ccc(=N)cc1 | 0 | 0 | 0 | 0 | 70 | 56 | 18 | 0
Cc1cccc(N2C(=O)c3ccc(Br)cc3C2=O)n1 | - | 0 | - | - | - | - | - | -
CCOC(=O)c1sc(NC(=O)c2cc3c(s2)CCC(C)C3)nc1C (stereo not given) | 0 | 0 | 0 | 0 | 56 | 0 | 0 | 0
CS(=O)(=O)c1cccc(NC(=O)C2CCCN2S(=O)(=O)c2ccc(F)cc2)c1 (stereo not given) | - | 0 | - | - | - | - | - | -
Cc1cn([C@H]2C[C@H](O)[C@@H](CNC(=O)c3ccccn3)O2)c(=O)[nH]c1=O | - | 0 | - | - | - | - | - | -
COc1ccc(Cn2c(=O)[nH]c3cc(C(=O)N4CCN(Cc5ccccc5)CC4)ccc3c2=O)cc1 | 0 | 0 | 0 | 0 | 64 | 56 | 16 | 0
O=C(O)[C@@H]1CCCC[C@@H]1C(=O)N1CCc2ccccc2C1CN1C(=O)c2ccccc2C1=O (stereo not given in full) | 0 | 0 | 0 | 0 | 58.6 | 52.8 | 19.3 | 22.5
CCCCCCOc1ccc(N2C(=O)CC(SCCN)C2=O)cc1 (stereo not given) | - | 0 | - | - | - | - | - | -
O=C(Nc1ccc(N2CCCC2)cc1)c1cccc(F)c1 | 0 | 0 | 0 | 0 | 48 | 0 | 0 | 0
COc1ccc(C(=O)NNC(=O)C23CC4CC(CC(C4)C2)C3)c(OC)c1 | - | 0 | - | - | - | - | - | -
Cc1nn(C(=O)CNC(=O)c2ccccc2)c(C)c1C | 0 | 0 | 0 | 0 | 0 | - | - | -
O=C(COc1ccc(F)cc1Cl)N(Cc1nnc(-c2ccccc2Cl)o1)C1CC1 | - | 0 | - | - | - | - | - | -
CCCn1c(NC(=O)c2ccc(C)cc2)nc2ccccc21 | 0 | 0 | 0 | 0 | 0 | - | - | -
COc1ccc(N/C(=N\c2nc(C)cc(C)n2)NC(C)=O)cc1OC | 0 | 0 | 0 | 0 | 0 | - | - | -
O=C1c2ccccc2C(=O)C1c1nccc2ccccc12 | 0 | 89 | 0 | 0 | 62 | 0 | 49 | 0
C=CCNC(=O)c1onc(CSc2ccncc2)c1C(=O)NCC=C | 0 | 0 | - | - | - | - | - | -
Clc1ccc(OCc2cc(-c3ccccc3)no2)c(Cl)c1 | 0 | 0 | 0 | 0 | 76 | 46 | 0 | 0
O=C(/C=C/Nc1ccc(F)cc1F)c1cccs1 | 63 | 93 | 0 | 0 | 66 | 54 | 55 | 33
COc1cccc(OC)c1C(=O)NNC(=O)c1cccc(COc2ccc3c(c2)CCC3)c1 | 0 | 0 | 0 | 0 | 53.3 | 0 | 23.0 | 20.6
O=C(C(=O)N1CCC(Cc2ccccc2)CC1)c1ccccc1 | - | 0 | - | - | - | - | - | -
CCOC(=O)c1cnn(-c2ncnc3c2cnn3Cc2ccccc2)c1N | - | - | 0 | 0 | 0 | - | - | -
CCN(CC)c1ccc(/C=C(\C#N)c2ccccn2)cc1 | 62.1 | 81.1 | 0 | 0 | 74.2 | 45.1 | 29.3 | 0

Source: PubChem
